An excerpt weighted towards active compounds, which were near 2.2% of everything screened.
E-selectin induc = induces E-selectin expression in human endothelial cells; activation, % at 7.58 µM; HUVEC E-selectin immunofluorescence imaging; normalized: neutral wells 0, TNF-alpha wells 100; hit rate 0.37% among 260,000; P16581; AID 686992;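 active = mean E-selectin-positive cell signal at least 10% of the positive control, reached in at least 60% of replicates, without over 20% cell loss; inconclusive = no rule given, readout overlaps actives, possibly toxicity-flagged; inactive = the rest, including those meeting only one limit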
Target sequence (P16581 whole entry, looked up): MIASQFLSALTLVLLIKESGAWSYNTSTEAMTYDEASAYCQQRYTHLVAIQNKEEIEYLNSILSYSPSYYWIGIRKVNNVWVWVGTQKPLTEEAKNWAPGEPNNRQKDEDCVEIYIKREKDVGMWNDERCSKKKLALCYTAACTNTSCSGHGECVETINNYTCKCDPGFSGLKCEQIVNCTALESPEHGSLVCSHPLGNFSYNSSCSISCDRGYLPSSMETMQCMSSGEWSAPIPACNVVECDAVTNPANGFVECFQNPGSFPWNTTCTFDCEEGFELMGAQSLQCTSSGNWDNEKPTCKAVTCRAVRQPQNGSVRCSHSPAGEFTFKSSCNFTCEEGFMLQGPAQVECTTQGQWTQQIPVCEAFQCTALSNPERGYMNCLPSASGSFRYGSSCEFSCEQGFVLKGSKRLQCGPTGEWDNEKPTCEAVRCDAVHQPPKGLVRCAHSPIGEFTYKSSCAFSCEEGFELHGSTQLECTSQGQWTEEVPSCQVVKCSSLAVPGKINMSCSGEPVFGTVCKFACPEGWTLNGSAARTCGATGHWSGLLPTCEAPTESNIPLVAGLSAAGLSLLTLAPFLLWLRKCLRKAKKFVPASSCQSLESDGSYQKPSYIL
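material = human umbilical vein endothelial cells (HUVEC), E-selectin induction | quantity = 3,000 cells/well | medium = EGM-2 growth medium on 0.1% gelatin-coated wells | technique = immunofluorescence imaging | read-out basis = % PE-positive cells | control set = TNF-alpha positive control, DMSO neutral control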
C2C12 statin = suppression of simvastatin myotoxicity; C2C12 myotubes + simvastatin, ATP luminescence, 48 h; scaled: DMSO 0, geranylgeraniol control 100; rescue of ATP level, % at 7.49 µM; hit rate 0.78% among 330,000;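 active = mean ATP rescue above about 67%, or every replicate alone reaching that limit, limit read from the data, passing the limit was not always enough; inconclusive = no clear call, values can overlap the other calls; inactive = mean under the limit and some replicate under it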;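 also: myotubes were challenged with 10 µM simvastatin during compound exposure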
DENV2 CPE rescue = protects cells from dengue virus 2 cytopathic effect. AID 651640. hit rate 1.7% among 350,000. CPE inhibition, % at 9.99 µM. DENV2-infected cells, cytopathic effect rescue, plate reader; in the data active = CPE inhibition above about 20%, passing the limit was not always enough; inconclusive = no clear call, values can overlap the other calls; tested in BHK-21 cells
Hits are given with their value; . = inactive; ? = inconclusive; / = no result shown; ! = not confirmed by another sample.

SMILES	E-selectin induc	C2C12 statin	DENV2 CPE rescue
COC(=O)C1=C(C)N(Cc2ccccc2C(F)(F)F)C(=NCc2ccc(C(F)(F)F)cc2)NC1c1ccc(Cl)cc1 (centres undefined)	.	/	24.9
C[C@@H]1CN([C@H](C)CO)C(=O)c2cc(NS(=O)(=O)c3ccccc3)ccc2O[C@H]1CN(C)Cc1ccncc1	.	.	.
C[C@@H]1CN([C@H](C)CO)S(=O)(=O)c2ccc(-c3cncnc3)cc2O[C@H]1CN(C)C(=O)c1cccc(F)c1	.	.	.
CO[C@H]1CN(C)C(=O)c2cc(NC(=O)C3CC3)ccc2OC[C@@H](C)N(CC2CCOCC2)C[C@H]1C	.	.	.
CCOC1=C2CN(S(=O)(=O)c3ccc(C)cc3)C(c3cccc(Cl)c3)CC2N(S(=O)(=O)c2ccc(Cl)cc2)C(c2ccccc2)C1 (centres undefined)	.	/	31.6
CC1CCc2sc(C(=O)NN=C3CCCC3)cc2C1 (centres undefined)	.	.	52
O=C(Nc1ccc2c(c1)[C@@H]1C[C@@H](CC(=O)N3CCc4ccccc4C3)O[C@@H](CO)[C@@H]1O2)NC1CCCC1	.	.	.
Cc1ccc(NC(=O)COC(=O)c2ccc3c(c2)OCCO3)cc1S(=O)(=O)N1CCOCC1	/	/	.
COc1ccc(NC(=O)N(C)C[C@H]2Oc3ccc(NS(=O)(=O)c4ccc(OC)cc4)cc3C(=O)N([C@@H](C)CO)C[C@H]2C)cc1	.	73	.
O=C(C[C@H]1C=C[C@@H](NS(=O)(=O)c2ccc(F)cc2)[C@H](CO)O1)N1CCC(Cc2ccccc2)CC1	.	.	.
C#CCNC(=O)C[C@@H]1C[C@@]2(C(=O)OCC)CCC=C2N(Cc2cccc3ccccc23)C1=O	/	/	.
Cc1ccc(S(=O)(=O)NCC[C@@H]2CC[C@H](NC(=O)c3cccnc3)[C@@H](CO)O2)cc1	.	.	.
CN(C)CC(=O)N1[C@H](CO)[C@@H](c2ccc(C#CC3CCCC3)cc2)[C@@H]1C#N	.	.	34
C[C@@H]1CN([C@H](C)CO)C(=O)c2cc(C#Cc3cccc(F)c3)cnc2O[C@H]1CN(C)C(=O)C1CCC1	67.2	.	.
CCOc1cc(OCC)cc(C(=O)N2CCC[C@@H]2C(=O)N2CCC[C@@H]2C(=O)NCc2ccccc2Cl)c1	.	/	81
COC(=O)C[C@H]1C[C@H]2c3cc(NS(C)(=O)=O)ccc3O[C@H]2[C@H](CO)O1	.	.	.
O=C(Cc1cccc(NC(=O)C2CCN(C(=O)C3CCCC3)CC2)c1)Nc1cccc(C(=O)N2CCCC2)c1	.	.	.
CC(C)(C)c1[nH]nc2c1C(c1ccco1)C(C#N)=C(N)O2 (centres undefined)	/	/	.
C[C@H]1CN([C@@H](C)CO)C(=O)c2cc(NC(=O)Nc3ccc(F)cc3)ccc2O[C@H]1CN(C)C(=O)Nc1cccc2ccccc12	.	.	.
C[C@H](CO)N1C[C@H](C)[C@@H](CN(C)Cc2ccc(Cl)c(Cl)c2)Oc2ccc(NS(=O)(=O)c3ccc(F)cc3)cc2CC1=O	.	111.6	/
C[C@H](CO)N1C[C@H](C)[C@@H](CN(C)Cc2ccc(F)cc2)Oc2cc(Br)ccc2S1(=O)=O	.	.	.
Cn1c(=O)[nH]c(=O)c2c1nc(CN1CCN(c3cccc(Cl)c3)CC1)n2CCc1ccccc1	/	92	/
C/C=C/c1ccc([C@@H]2[C@H]3CN(S(=O)(=O)c4ccccc4)CCCCN3[C@H]2CO)cc1	.	/	.
C[C@H](CO)N1C[C@H](C)[C@@H](CN(C)Cc2cccnc2)Oc2ncc(-c3ccncc3)cc2C1=O	.	.	.
CN(C)CC(=O)N[C@@H]1CC[C@@H](CCNS(=O)(=O)c2ccccc2)O[C@H]1CO	.	.	.
SMILES	E-selectin induc	C2C12 statin	DENV2 CPE rescue
COc1ccc(S(=O)(=O)Nc2cccc3c2O[C@@H](CN(C)C(=O)Nc2c(C)noc2C)[C@H](C)CN([C@H](C)CO)C3=O)cc1	.	.	.
COc1ccc2c3c(n(C)c2c1)[C@H](CO)N(C(=O)Nc1ccccc1F)CC31CN(C(C)=O)C1	.	/	.
C[C@H](CO)N1C[C@H](C)[C@@H](CN(C)C)Oc2ccc(NS(=O)(=O)c3ccccc3)cc2C1=O	.	.	.
Cc1ccc(S(=O)(=O)N[C@H]2C=C[C@@H](CC(=O)N3CCc4ccccc4C3)O[C@H]2CO)cc1	.	.	.
COc1ccc(S(=O)(=O)Nc2cccc3c2O[C@H](CN(C)C(=O)Nc2c(C)noc2C)[C@@H](C)CN([C@H](C)CO)C3=O)cc1	40.7!	.	.
COc1ccc(NC(=O)Nc2ccc3c(c2)C(=O)N([C@H](C)CO)C[C@H](C)[C@@H](CN(C)Cc2ccc(C(F)(F)F)cc2)OCCCC[C@H](C)O3)cc1	.	.	.

Source: PubChem BioAssay (Broad Institute)
